Compound activity (PubChem BioAssay)
An excerpt weighted towards active compounds, which were near 3.8% of everything screened.
KCNQ1 pot: potentiators or activators of KCNQ1 channel, primary screen, cell-based, thallium flux, high-throughput. Potassium voltage-gated channel subfamily KQT member 1 (Homo sapiens), P51787. CHO-K1 KCNQ1, thallium flux FluxOR fluorescence; stronger effect = higher value. B-score at 10 µM. actives 0.35% (n = 310,000). AID 2648, 2010;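 active means fluorescence ratio B-score, a plate-corrected score, at least three library SD, with initial intensity B-score within 5 SD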
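Test system: CHO-K1 cells stably expressing KCNQ1 / Medium: assay buffer / Also added: depolarizing K+/Tl+ stimulus, K2SO4 and Tl2SO4 each 12.5 mM in 5x stock / Incubation: 90 min dye loading and 20 min compound exposure, both at room temperature / Signal: thallium influx via FluxOR fluorescence, kinetic imaging / Evaluation: B score of baseline-normalized fluorescence ratio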
KCNQ1 inh: inhibitors of human KCNQ1 channel, primary screen, cell-based, thallium flux, high-throughput. CHO-K1 KCNQ1, FluxOR thallium flux fluorescence; stronger effect = higher value. actives 1.3% (n = 310,000). Potassium voltage-gated channel subfamily KQT member 1 (Homo sapiens), P51787. B-score at 10 µM;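 active means compounds whose thallium flux B-score, printed positive for inhibition, exceeds three library SD while starting fluorescence stays within three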;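 further: channel opened by potassium depolarization with thallium stimulus after 20 min compound exposure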
KCNK9 block: KCNK9 potassium channel inhibitors, primary screen, HEK293 cells, thallium flux | Potassium channel subfamily K member 9 (Homo sapiens), Q9NPC2 | FluxOR thallium flux fluorescence; stronger effect = lower value | B-score at 10 µM | actives 1.2% (n = 310,000);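 active means ratio B-score over 3 SD below the library mean, with starting fluorescence within 5 SD of its mean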;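 further: negative B-score means less thallium flux so channel inhibition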
hERG rescue: hERG rescue from dofetilide block, primary screen, cell-based, CHO-hERG, FluxOR thallium flux, dofetilide IC70 | activation (rescue from dofetilide block), less the hit threshold, % at 10 µM | actives 0.51% (n = 310,000) | AID 1511, 2009 | Voltage-gated inwardly rectifying potassium channel KCNH2 (Homo sapiens), Q12809 | dofetilide IC70 present;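 active means activation above the mean of controls blocked by dofetilide plus 5 SD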;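 further: thallium influx through hERG after potassium depolarization seen as dye fluorescence rise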
Kir21 block: inhibitors of mouse Kir2.1 inward-rectifier potassium channel | Inward rectifier potassium channel 2 (Mus musculus), P35561 | HEK293-Kir2.1, FluxOR thallium flux fluorescence; stronger effect = lower value | B-score at 10 µM | actives 0.85% (n = 310,000);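 active means fluorescence ratio B-score at or below minus 3 SD of library scores, with starting-brightness B-score within 2 SD, cut at about -4.2 in these data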;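 further: channel flux triggered by added potassium and thallium sulfate stimulus; B-score of peak minus minimum fluorescence over baseline after thallium stimulus; more negative B-score means stronger Kir2.1 block with less thallium influx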
KCNK3 block: human KCNK3 channel inhibitors, primary screen, CHO cells, FluxOR thallium flux, B-score. B-score at 10 µM. AID 602410, 2012. FluxOR fluorescence; stronger effect = lower value. Potassium channel subfamily K member 3 (Homo sapiens), O14649. actives 0.84% (n = 340,000);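 active means B-score under library mean minus 4 SD, starting fluorescence ratio at most library mean plus 5 SD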;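 further: more negative B-score means stronger inhibition of thallium flux through KCNK3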
Target sequence (O14649 whole entry, looked up): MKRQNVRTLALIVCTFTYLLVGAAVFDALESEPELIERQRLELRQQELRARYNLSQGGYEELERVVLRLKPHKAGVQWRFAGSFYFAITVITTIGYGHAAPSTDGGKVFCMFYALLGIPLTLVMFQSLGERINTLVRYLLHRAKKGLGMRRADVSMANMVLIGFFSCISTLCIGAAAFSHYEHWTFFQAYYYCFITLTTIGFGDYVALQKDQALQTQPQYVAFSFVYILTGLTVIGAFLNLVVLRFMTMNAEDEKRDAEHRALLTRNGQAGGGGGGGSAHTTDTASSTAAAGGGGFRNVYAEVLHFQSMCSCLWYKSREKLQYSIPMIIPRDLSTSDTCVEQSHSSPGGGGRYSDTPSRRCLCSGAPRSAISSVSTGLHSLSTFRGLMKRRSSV
KCNK9 inh conf: KCNK9 potassium channel inhibitors, confirmation, HEK293 cells, thallium flux, duplicate | shares compounds with KCNK9 block | FluxOR thallium flux fluorescence | inhibition, % at 10 µM | actives 43% (n = 4,900);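 active means thallium signal inhibited by more than 5 SD of the compound-free buffer control wells, on both duplicate plates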;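 further: 0% = assay buffer control wells without compound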
Kir2-1 spec: mouse Kir2.1 channel inhibition, confirmation, selectivity assay for KCNK9 modulator project, cell-based, HEK293, thallium flux. Kir2.1 cells, FluxOR thallium flux fluorescence. inhibition, % at 10 µM. shares compounds with KCNK9 block. AID 492993, 2010. actives 4% (n = 4,900);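 active means thallium signal drop more than 5 SD beyond the mean of the no-compound control wells, seen in both duplicate plates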;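 further: signal is fluorescence rise after thallium addition divided by baseline fluorescence; plate controls were assay buffer only for no effect and full block by chlorpromazine control for full effect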
HEK293 Tl ctr: thallium flux in non-induced HEK293 cells, confirmation, counter-screen for KCNK9 inhibitor project, cell-based, second counter screen, non-induced KCNK9-HEK293. shares compounds with KCNK9 block. FluxOR thallium flux. inhibition, % at 10 µM. actives 40% (n = 4,900). AID 492997, 2010;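 active means thallium signal drop beyond 5 SD of the untreated control mean, on both duplicate plates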;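 further: plate controls were buffer only IC0 wells for no effect and SID17386958 at its maximal inhibitory level for full effect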
Numbers without * were called inactive; i = inactive; x = not tested or not shown; ! = a repeat was not active.

SMILES | KCNQ1 pot | KCNQ1 inh | KCNK9 block | hERG rescue | Kir21 block | KCNK3 block | KCNK9 inh conf | Kir2-1 spec | HEK293 Tl ctr
C=CCN(CC=C)C(=S)NC(=O)/C=C/c1ccccc1 | i | i | i | -2 | -0.87 | i | x | x | x
CCc1ccc(N(CC)C(=O)c2ccc3c(Cl)c4c(nc3c2)CCC4)cc1 | i | i | i | -11 | 1.8 | i | i | i | 27%*
CC(=O)NNC(=S)NC(=O)C(c1ccccc1)c1ccccc1 | i | i | i | -16 | 0.91 | i | x | x | x
Cc1ccc(-c2csc(=Nc3cccnc3)n2CCCN2CCCC2=O)cc1C | i | i | i | -9 | -1.7 | i | x | x | x
COc1ccc(/C=C/C(=O)OCC(=O)Nc2ccc3[nH]c(=O)[nH]c3c2)cc1OC | i | i | i | -8 | -0.19 | i | x | x | x
CC(=O)c1ccc(OCCCC(=O)Nc2nnc(C3CC3)s2)cc1 | x | x | x | x | x | i | x | x | x
Cc1ccc(C)c(OCC(=O)N2CCc3ccccc3C2)c1 | i | i | i | -7 | -1.5 | i | i | i | i
O=S(=O)(c1cccc2cccc(Cl)c12)N1CCCC1 | i | i | i | -18 | -1.2 | i | x | x | x
Cc1cccc(OCCCCCn2ccnc2)c1C | i | i | i | -8 | -1.3 | i | i | i | i
CN1c2ccccc2N(C)C1c1ccc2c(c1)OCO2 | i | i | i | -11 | 0.98 | i | x | x | x
Cc1ccc2c(c1)N(C(=O)c1ccco1)C(C)(C)c1ssc(=S)c1-2 | i | i | -8.3* | -1 | 0.58 | i | 38%* | i | 30%*
CCC(C)(C)n1nnnc1C(c1ccc(O)c(OC)c1)N1CCN(c2nc3ccccc3s2)CC1 (stereo not given) | i | i | -15* | -9 | -0.02 | i | 46%* | i | 28%*
CC(C)(C)c1ccc(OCC(=O)NNC(=S)NC(=O)c2ccco2)c(Br)c1 | 56* | i | i | -13 | 1.4 | i | i | i | i
CN[C@H]1CC[C@@H](c2ccc(Cl)c(Cl)c2)c2ccccc21 | i | i | -8.6*! | x | -6.2* | i | 34%* | i | x
Cc1ccc(CCC(=O)Nc2ccc([N+](=O)[O-])cc2)o1 | i | i | i | 4 | -2.1 | i | x | x | x
CCOC(=O)CN1C(=O)N[C@@H](c2cccs2)C(C(=O)OC)=C1C | i | i | i | -4 | -0.62 | i | x | x | x
O=[N+]([O-])c1cc(CN2CCN(c3cccc(C(F)(F)F)c3)CC2)c2cccnc2c1O | i | i | i | -3 | -0.11 | i | i | i | i
O=C(NC(=S)Nc1cccc2c(O)cccc12)c1ccco1 | i | i | i | 0 | 0.42 | i | x | x | x
O=C(Nc1ccc(F)cc1F)Nc1sccc1-c1nc2ccccc2s1 | i | i | -11* | -12 | 0.55 | i | 50%* | i | 26%*
O=C(CN(Cc1ccco1)C(=O)c1ccc([N+](=O)[O-])cc1)Nc1ccccc1C(F)(F)F | x | x | x | x | x | i | x | x | x
O=C(COc1ccccc1[N+](=O)[O-])Nc1ccc2oc(=O)ccc2c1 | i | i | -9.6* | -4 | 0.26 | i | i | i | i
O=C(O)/C=C/C(=O)Nc1ccc(OC(F)(F)F)cc1 | i | i | i | -2 | 0.03 | i | x | x | x
CC(C)COc1ccc(C(=O)NC(CC(C)C)C(=O)O)cc1 (stereo not given) | i | i | i | -3 | 2.5 | i | x | x | x
Cc1ccc(SCCCn2cnc3ccccc3c2=O)cc1 | i | i | i | -12 | -1.3 | i | i | i | i
Fc1ccc(CNC(=S)NC2CCCCCC2)cc1 | i | i | i | -8 | -0.99 | i | x | x | x
SMILES | KCNQ1 pot | KCNQ1 inh | KCNK9 block | hERG rescue | Kir21 block | KCNK3 block | KCNK9 inh conf | Kir2-1 spec | HEK293 Tl ctr
O=C(CCSCc1ccccc1Cl)NCc1cccs1 | i | i | i | 5.0* | 1.1 | i | i | i | i
Nc1c(-c2ccccc2)c(CSc2nc3ccccc3[nH]2)nn1-c1cccc(Cl)c1 | i | i | -13* | -6 | -0.53 | i | 71%* | i | 38%*
O=C(COc1ccc(Br)cc1)N(Cc1ccco1)C1CCS(=O)(=O)C1 (stereo not given) | i | i | i | -6 | -1.3 | i | x | x | x
CCC(C)N(C(=O)Cn1nnc2ccccc21)C(C(=O)Nc1ccc(F)cc1)c1cccc(OC)c1 (stereo not given) | i | i | -9.2* | -4 | 1.3 | i | 36%* | i | i
CCC(C)c1ccc(NC(=O)COc2c(F)c(F)c(C(F)(F)F)c(F)c2F)cc1 (stereo not given) | i | i | i | -17 | 1.3 | i | i | i | i
C=CCOc1ccc(C2/C(=C(\O)c3ccc4c(c3)OCCO4)C(=O)C(=O)N2CCCN2CCOCC2)cc1 (stereo not given) | i | i | i | -12 | 0.82 | i | x | x | x
